Test results published in ChEMBL document CHEMBL2057119, “Small molecules that protect against β-amyloid-induced cytotoxicity by inhibiting aggregation of β-amyloid” (Bioorg Med Chem, 2012).
Calls of active or inactive are those of the source. The rule behind the calls is not given here.

Key:
[1] = target: T1, Amyloid-beta precursor protein (Homo sapiens, UniProt P05067); assay: Inhibition of amyloid beta (1 to 42) fibril formation at 10 uM after 1 hr by ThT spectrofluorometric analysis
Procedure, shortened: (§1)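 ThT diluted to 5 µM in 50 mM glycine buffer was then added. After 10 s of shaking, fluorescence was read at excitation 450 nm and emission 480 nm, as a measure of fibril formation.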

[2] = Cytotoxicity against mouse HT22 cells assessed as viability at 10 uM after 18 hrs by MTT assay; assay type: cell-based, HT-22; details: read-out: Activity
Procedure, shortened: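 HT22 murine hippocampal cells were grown in DMEM with 10% FBS at 37 °C, 5% CO2, and plated at 5×10^3 cells/well. They were switched to plain DMEM and serum-starved for 1 h before exposure to compound at 10 µM for 18 h. MTT solution (5 mg/mL) was added for 4 h at 37 °C. Cells were solubilized in 50% DMF/10% SDS (pH 4.7) for 18 h, absorbance was read at 570/630 nm, and % cytotoxicity was calculated.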

[3] = target: T1, Amyloid-beta precursor protein; assay: Inhibition of amyloid beta (1 to 42) fibril formation after 1 hr by ThT spectrofluorometric analysis; procedure, shortened: as §1
[4] = target: T1, Amyloid-beta precursor protein; assay: Inhibition of amyloid beta (25 to 35)-induced cell death in mouse HT22 cells at 10 uM after 18 hrs by MTT assay; assay type: cell-based; details: HT-22, values are per cent of control
Procedure, shortened: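 HT22 cells were plated at 5×10^3 cells/well, serum-starved in plain DMEM for 1 h, and pretreated with compound for 1 h. Aβ(25–35) was prepared as a 10 mM DMSO stock, diluted 10-fold in PBS, and aggregated for 1 h at room temperature. It was then added at a final 25 µM, and cells were incubated for 18 h. Viability was measured by MTT (4 h), then solubilization in DMF/SDS and absorbance at 570/630 nm.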

[5] = target: T1, Amyloid-beta precursor protein; assay: Inhibition of amyloid beta (1 to 42) aggregation at 2 uM after 2 hrs by SDS-PAGE and PICUP technique
Procedure, shortened: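 Aβ(1–42) was monomerized in HFIP (0.5 mM), dried, and redissolved in DMSO. It was incubated at 25 µM final in PBS (pH 7.3) with compound at 2 µM final for 2 h at 37 °C. Samples were photo-cross-linked (PICUP) with ammonium persulfate and Ru(bpy)3Cl2 using three 1 s irradiations, quenched, and boiled. Products were resolved on a 10–20% tris-tricine gel and silver-stained.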

Mus musculus [6] = assay: Antialzheimer activity in ICR mouse assessed as reduction in amyloid beta (1 to 42)-induced spontaneous memory loss at 100 mg/kg, po measured after 2 days by Y-maze test; assay type: functional; parameters: scale not given: the % may be the effect or the level left
Procedure, shortened: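 Aβ(1–42) at 10 nM in PBS (from a 250 µM DMSO stock) was aggregated at 37 °C for 6 days, then injected ICV (50 µL, 2.4 mm depth at bregma) into male ICR mice. Compound was given at 100 mg/kg po once daily, and the Y-maze test was on day 2. Each mouse explored a three-arm maze freely for 8 min. An entry counted when all four limbs were in an arm; spontaneous alternation was scored as three consecutive different-arm entries. n = 10, mean ± SEM.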

Mus musculus [7] = assay: Antialzheimer activity in ICR mouse assessed as reduction in amyloid beta (1 to 42)-induced spontaneous memory loss at 100 mg/kg, po measured after 2 days by object recognition task relative to control; assay type: functional; parameters: scale not given: the % may be the effect or the level left
Procedure, shortened: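 Male ICR mice received ICV pre-aggregated Aβ(1–42) at 10 nM (50 µL, 2.4 mm depth at bregma), then compound at 100 mg/kg po once daily. Object recognition ran on days 2–3. Exploration was counted as the nose directed at an object within 2 cm and/or touching it, and objects were cleaned to avoid olfactory cues. Preference index = exploration time for new object / total exploration time. n = 10, mean ± SEM.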

Mus musculus [8] = assay: Antialzheimer activity in ICR mouse assessed as increase in amyloid beta (1 to 42)-induced step-through latency at 100 mg/kg, po measured after 3 days by passive avoidance test; assay type: functional
Procedure, shortened: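 Male ICR mice got 50 µL of pre-aggregated Aβ(1–42) by ICV injection at 2.4 mm depth at bregma. The peptide was a 250 µM DMSO stock diluted in PBS to 10 nM and aggregated at 37 °C for 4 days. Oral compound was given at 100 mg/kg once daily, with testing on days 3–4. Training used a 0.25 mA, 3 s shock; step-through latency into the dark compartment was measured 24 h later. n = 10, mean ± SEM, t-test.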

Mus musculus [9] = assay: Antialzheimer activity in amyloid beta (1 to 42)-challenged ICR mouse assessed as decrease in escape latency at 100 mg/kg, po measured after 7 days by water maze test; assay type: functional, organism-based; parameters: dose 100 mg/kg
Procedure, shortened: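 Male ICR mice were injected ICV with 50 µL of pre-aggregated Aβ(1–42) at 10 nM. Compound was then supplied for 7 days in pellet feed, each pellet containing 3 mg. Water maze training ran on days 3–7, and escape latency was recorded across training sessions. n = 10, mean ± SEM.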

[10] = target: T1, Amyloid-beta precursor protein; assay: Viability of cells treated with amyloid beta (25 to 35) in mouse HT22 cells at 25 uM after 18 hrs by MTT assay; details: HT-22

T1 sequence (P05067 whole entry): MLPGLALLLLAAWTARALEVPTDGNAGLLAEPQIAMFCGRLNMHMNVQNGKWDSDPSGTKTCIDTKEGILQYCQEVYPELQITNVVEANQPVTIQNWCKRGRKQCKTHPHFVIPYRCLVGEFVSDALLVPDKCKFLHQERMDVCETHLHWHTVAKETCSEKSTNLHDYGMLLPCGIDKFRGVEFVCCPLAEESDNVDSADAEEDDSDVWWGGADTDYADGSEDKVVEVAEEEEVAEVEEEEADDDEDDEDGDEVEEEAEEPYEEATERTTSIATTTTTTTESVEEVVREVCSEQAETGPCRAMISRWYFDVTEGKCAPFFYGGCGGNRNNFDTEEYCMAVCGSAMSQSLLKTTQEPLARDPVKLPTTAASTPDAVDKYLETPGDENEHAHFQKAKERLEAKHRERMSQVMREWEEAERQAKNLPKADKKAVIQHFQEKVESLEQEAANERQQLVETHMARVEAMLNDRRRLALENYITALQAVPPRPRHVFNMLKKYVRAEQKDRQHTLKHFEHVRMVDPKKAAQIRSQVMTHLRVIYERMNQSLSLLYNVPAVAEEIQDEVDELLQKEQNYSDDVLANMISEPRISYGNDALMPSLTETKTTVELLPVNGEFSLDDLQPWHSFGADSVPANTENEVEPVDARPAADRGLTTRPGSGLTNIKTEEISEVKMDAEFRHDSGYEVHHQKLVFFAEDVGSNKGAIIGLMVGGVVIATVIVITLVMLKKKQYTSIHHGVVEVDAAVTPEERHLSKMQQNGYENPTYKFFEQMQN

Compound | inhibition [1] | viability at 18 h, 10 µM [2] | other results
COc1nc(/C=C/c2ccc(OC)c(O)c2)cc(/C=C/c2ccc(OC)c(O)c2)n1 | 55% | 98.4% | –
Oc1ccc(/C=C/c2cc(/C=C/c3ccc(O)cc3)ncn2)cc1 | 64.3% | 104% | –
Oc1cc(/C=C/c2ccccc2)cc(/C=C/c2ccccc2)c1 | 19.8% | – | –
CN(C)c1ccc(/C=C/c2cc(/C=C/c3ccc(N(C)C)c(O)c3)ncn2)cc1O | 93.7% | 133% | IC50 [3]: 3.4 µM; viability, % of control [4]: 76.6%; inhibition [5]: Active; Activity (Mus musculus [6]): 67%; Activity (Mus musculus [7]): 7%; Time (Mus musculus [8]): 118 s; Activity (Mus musculus [9]): Active
COc1cc(/C=C/c2cc(O)cc(/C=C/c3ccc(O)c(OC)c3)c2)ccc1O | 79% | 80.9% | –
C(=C\c1cccc(/C=C/c2ccccc2)c1)/c1ccccc1 | 19.8% | – | –
COc1nc(/C=C/c2cccc(O)c2)cc(/C=C/c2cccc(O)c2)n1 | – | 45.9% | –
Oc1cccc(/C=C/c2cc(O)cc(/C=C/c3cccc(O)c3)c2)c1 | 7.1% | 59.2% | –
COc1nc(/C=C/c2ccc(O)cc2)cc(/C=C/c2ccc(O)cc2)n1 | 67.4% | 101% | –
COc1ccc(/C=C/c2cccc(/C=C/c3ccc(OC)c(O)c3)c2)cc1O | 67.9% | 69.5% | –
Oc1cccc(/C=C/c2cccc(/C=C/c3cccc(O)c3)c2)c1 | – | 47% | –
H-GSNKGAIIGLC-OH | – | – | viability [10]: 56%
CSc1nc(/C=C/c2cccc(O)c2)cc(/C=C/c2cccc(O)c2)n1 | – | 43.7% | –
CN(C)c1cc(/C=C/c2cc(O)cc(/C=C/c3ccc(O)c(N(C)C)c3)c2)ccc1O | 74.2% | 66% | –
C(=C\c1cc(/C=C/c2ccccc2)ncn1)/c1ccccc1 | 47.4% | – | –
COc1cc(/C=C/c2cc(/C=C/c3ccc(O)c(OC)c3)ncn2)ccc1O | 79.3% | 216% | IC50 [3]: 3.2 µM; viability, % of control [4]: 103%; inhibition [5]: Active; Activity (Mus musculus [6]): 67%; Activity (Mus musculus [7]): 13%; Time (Mus musculus [8]): 118 s; Activity (Mus musculus [9]): Active
CSc1nc(/C=C/c2ccc(O)cc2)cc(/C=C/c2ccc(O)cc2)n1 | 67.4% | 65.3% | –
CN(C)c1cc(/C=C/c2cc(/C=C/c3ccc(O)c(N(C)C)c3)ncn2)ccc1O | 83.5% | 146% | IC50 [3]: 3.7 µM; viability, % of control [4]: 85.3%; inhibition [5]: Active; Activity (Mus musculus [6]): 67%; Activity (Mus musculus [7]): inactive; Time (Mus musculus [8]): 118 s; Activity (Mus musculus [9]): Active

Compound | inhibition [1] | viability at 18 h, 10 µM [2] | other results
CSc1nc(/C=C/c2ccc(O)c(N(C)C)c2)cc(/C=C/c2ccc(O)c(N(C)C)c2)n1 | 78.6% | 77.3% | –
CN(C)c1ccc(/C=C/c2cc(O)cc(/C=C/c3ccc(N(C)C)c(O)c3)c2)cc1O | 83.3% | 64.4% | IC50 [3]: 3.3 µM
Oc1cccc(/C=C/c2cc(/C=C/c3cccc(O)c3)ncn2)c1 | 14.1% | 142% | –
COc1nc(/C=C/c2ccc(N(C)C)c(O)c2)cc(/C=C/c2ccc(N(C)C)c(O)c2)n1 | 90.4% | 101% | IC50 [3]: 0.8 µM; viability, % of control [4]: 67.4%
COc1ccc(/C=C/c2cc(/C=C/c3ccc(OC)c(O)c3)nc(SC)n2)cc1O | 75.2% | 78.8% | –
CN(C)c1cc(/C=C/c2cccc(/C=C/c3ccc(O)c(N(C)C)c3)c2)ccc1O | 63.9% | 95.7% | –
COc1ccc(/C=C/c2cc(O)cc(/C=C/c3ccc(OC)c(O)c3)c2)cc1O | 84.5% | 73.5% | IC50 [3]: 1.6 µM
CSc1nc(/C=C/c2ccccc2)cc(/C=C/c2ccccc2)n1 | 11.6% | – | –
Oc1ccc(/C=C/c2cccc(/C=C/c3ccc(O)cc3)c2)cc1 | 58.4% | 102% | –
COc1nc(/C=C/c2ccc(O)c(OC)c2)cc(/C=C/c2ccc(O)c(OC)c2)n1 | 68% | 75.2% | –
COc1nc(/C=C/c2ccc(O)c(N(C)C)c2)cc(/C=C/c2ccc(O)c(N(C)C)c2)n1 | 74.1% | 96.6% | viability, % of control [4]: 59%
CN(C)c1ccc(/C=C/c2cccc(/C=C/c3ccc(N(C)C)c(O)c3)c2)cc1O | 56% | 101% | –
COc1nc(/C=C/c2ccccc2)cc(/C=C/c2ccccc2)n1 | 18.8% | – | –
COc1cc(/C=C/c2cc(/C=C/c3ccc(O)c(OC)c3)nc(SC)n2)ccc1O | 67.6% | 79% | –
Oc1ccc(/C=C/c2cc(O)cc(/C=C/c3ccc(O)cc3)c2)cc1 | 80.7% | 37.4% | IC50 [3]: 1.6 µM
CSc1nc(/C=C/c2ccc(N(C)C)c(O)c2)cc(/C=C/c2ccc(N(C)C)c(O)c2)n1 | 88.8% | 85.3% | IC50 [3]: 1.1 µM
COc1cc(/C=C/c2cccc(/C=C/c3ccc(O)c(OC)c3)c2)ccc1O | 71.5% | 74.8% | –
